Screening data as filed in PubChem.
CXCR6 block: CXCR6 receptor inhibitors, primary screen, cell-based, beta-arrestin, luminescence, CHO-K1 PathHunter, 1536-well; C-X-C chemokine receptor type 6 (Homo sapiens), O00574; inhibition, % at 20 µM; AID 602244, 2012; hit rate 0.36% among 360,000; in the data active = inhibition above about 34%, passing the limit was not always enough;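 note: antagonist mode with CXCL16 agonist at 10 nM final; 0% = 10 nM CXCL16 with DMSO and 100% = unstimulated wells without agonist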
EBI2 block: EBI2 receptor antagonists, beta-arrestin recruitment, primary screen, cell-based, luminescence, 7a,25-OHC stimulation, uHTS. 7a,25-OHC stimulated. inhibition, % at 5 µM. AID 651636, 2012. G-protein coupled receptor 183 (Homo sapiens), P32249. hit rate 0.81% among 360,000; in the data active = inhibition above about 38%;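 note: enzyme fragment complementation signal reports receptor beta-arrestin coupling in cells; 0% = agonist plus DMSO wells and 100% = wells without agonist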
Target sequence (P32249 whole entry, looked up, the tested form may be a part): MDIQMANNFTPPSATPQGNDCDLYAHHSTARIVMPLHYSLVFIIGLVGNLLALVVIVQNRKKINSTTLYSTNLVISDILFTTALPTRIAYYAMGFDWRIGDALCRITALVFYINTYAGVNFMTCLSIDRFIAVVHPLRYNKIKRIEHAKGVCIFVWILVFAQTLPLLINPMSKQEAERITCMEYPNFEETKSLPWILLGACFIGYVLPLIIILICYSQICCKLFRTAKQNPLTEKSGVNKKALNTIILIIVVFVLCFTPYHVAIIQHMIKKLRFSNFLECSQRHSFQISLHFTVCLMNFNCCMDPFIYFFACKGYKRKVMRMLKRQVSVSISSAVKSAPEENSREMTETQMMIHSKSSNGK
APJ antagonist: antagonists of human apelin receptor APJ, primary screen, CHO-K1 cells, beta-arrestin complementation, luminescence | inhibition, % at 20 µM | hit rate 0.32% among 330,000;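 active = inhibition above about 40% at 20 µM, limit read from the data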;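 note: cells challenged with 10 nM apelin-13 agonist together with compound; plate controls were apelin-13 plus DMSO wells for no effect and DMSO wells lacking apelin-13 for full effect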
APJ agonist: agonists of human apelin receptor APJ, primary screen, CHO-K1 cells, PathHunter beta-arrestin, luminescence. 0% DMSO wells, 100% apelin. P35414. AID 2520, 2010. hit rate 0.11% among 330,000. activation, % at 20 µM;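 active = activation more than six SD over the plate average, tested at 20 µM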;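 note: 0% = DMSO alone and 100% = apelin-13 at 10 nM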
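Test system: CHO-K1 APJ beta-arrestin complementation cell line. Amount: cell density 1000 per well. Controls: DMSO negative, 10 nM Apelin-13 positive. Signal: luminescent beta-gal fragment complementation, chemiluminescent substrate. Read-out basis: agonist-driven arrestin binding to APJ. Timing: compound stimulation 90 min at 25 °C, detection 60 min.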
CCR6 antagonist: CCR6 receptor antagonists, primary screen, cell-based, CHO-K1, luminescence, beta-arrestin, uHTS. CHO-K1 CCR6 PathHunter beta-arrestin, CCL20-stimulated. inhibition, % at 20 µM. hit rate 0.49% among 340,000. AID 493098, 2011;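 active = compounds whose inhibition of the agonist-driven luminescence signal at 20 µM reaches about 50%, limit read from the data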;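 note: cells stimulated with CCL20 at 14 nM final; plate controls were DMSO with CCL20 for no effect and DMSO without agonist for full effect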
EBI2 conf: EBI2 antagonist hit retest, beta-arrestin, confirmation, cell-based, single concentration, luminescence, 7a,25-OHC stimulation; shares compounds with EBI2 block; 7a,25-OHC antagonism; inhibition, % at 5 µM; hit rate 29% among 2,400; AID 651997, 2013;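 active = inhibition of at least 50%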
EBI2 agonist: EBI2 agonist activity of antagonist hits, confirmation, counter-screen for EBI2 antagonist project, cell-based, single concentration, agonist mode, luminescence; 2,400 tested, under 10 active; AID 652000, 2013; EBI2-expressing cells, 60 min; 0% vehicle, 100% 7α,25-dihydroxycholesterol control; activation, % at 5 µM; shares compounds with EBI2 block;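 active = activation of at least 50%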
bGal counter: E. coli beta-galactosidase enzyme inhibition, confirmation, counter-screen for EBI2 antagonist project, biochemical, luminescence, single concentration; purified beta-galactosidase, luminescent Galacton Star, 15 min; hit rate 1% among 2,400; inhibition, % at 5 µM; shares compounds with EBI2 block;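 active = replicate-average signal at least 3 plate SD below neutral wells, shown as high inhibition, flagging enzyme-inhibiting false positives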;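 note: 0% = DMSO wells with enzyme and 100% = wells lacking enzyme; higher means stronger loss of beta-gal luminescence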
Active calls of the source: *; x = not tested or not shown. Sampled rows, rich in hits. Any-hit rate of the full collection: about 1.5%.

SMILES	CXCR6 block	EBI2 block	APJ antagonist	APJ agonist	CCR6 antagonist	EBI2 conf	EBI2 agonist	bGal counter
O=C(c1ccc(-c2ccccc2)cc1)N1CCN(c2ccc3c(c2)C2CC3CCN2C(=O)OCc2ccccc2)CC1 (stereo unspecified)	8	54*	x	x	x	40	1	7
O=[N+]([O-])c1ccc(NN=Cc2cccc([N+](=O)[O-])c2)cc1	-2	-13	x	x	14	x	x	x
COc1ccccc1N1CCN(C(=O)c2cc(-c3ccc(C)cc3)on2)CC1	0	64*	7	-6	3	44	0	1
CC(C)c1ccc2oc(-c3ccc(N)cc3)nc2c1	-11	52*	-14	-2	-7	57*	0	-1
CC(C)(C)C1CCc2onc(C(=O)Nc3cnn(Cc4ccc(F)cc4)c3)c2C1 (stereo unspecified)	-4	44*	-18	-5	-7	8	-2	-7
CC1=NOC(=O)/C1=C\c1ccc(-c2ccc(Br)cc2C(=O)O)o1	8	-3	-15	0	5	x	x	x
Cc1c(C(=O)N2CCN(c3ccccn3)CC2)oc2ccccc12	11	36*	-7	-1	4	3	-2	-12
Cc1cc2nc(C(C)(C)C)c(CC3CCCCC3)n2c(C)c1Br	-9	0	x	x	x	x	x	x
S=C(Nc1ccccc1)Nc1nc2ccccc2n1CCOc1ccc(Br)cc1	8	0	0	3	-7	x	x	x
O=c1c2ccccc2sn1-c1ccc(F)cc1	-5	12	-10	0	13	x	x	x
Cc1nc2cc(OC3(C)CCN(Cc4ccc(OC(F)(F)F)cc4)C3)ccc2s1 (stereo unspecified)	-3	5	x	x	x	x	x	x
Cc1cc(Cl)ccc1Oc1ncnc2oc(-c3ccccc3)cc12	-3	53*	-4	-6	4	38	0	2
CC(C)N1C(=O)c2ccccc2NC(=O)C1C(=O)NCc1ccccc1 (stereo unspecified)	x	-6	x	x	x	x	x	x
Cc1ccc(C(C)C)c(OCc2ccc(C(=O)N/N=C/c3ccc(C(=O)O)cc3)cc2)c1	-3	40*	-5	-2	8	8	0	8
O=C(c1nnsc1S(=O)(=O)c1ccc(Cl)cc1)N1CCOCC1	15	-31	7	-1	4	x	x	x
CN1CCC(C)(C(=O)Nc2ccc3c(c2)OCCO3)C1 (stereo unspecified)	-5	8	x	x	x	x	x	x
Cc1ccccc1CS(=O)(=O)Cc1ccc(C(=O)NCCc2ccccc2)o1	11	37*	4	-3	17	28	0	2
Cc1ccn(C(=O)c2ccc(NC(=O)C3CC3)cc2)n1	-1	-3	1	-4	5	x	x	x
Cc1ccc(N(C(=O)c2snc(C(N)=O)c2N)C(C(=O)NC2CCCC2)c2ccco2)cc1 (stereo unspecified)	13	56*	-8	-1	9	28	0	7
Cc1ccc(S(=O)(=O)Nc2ccccc2C(=O)N2CCOCC2)cc1	4	-8	-29	-2	5	x	x	x
COc1ccc(-n2c(Cc3cccn3C)nnc2SCC(=O)Nc2ccccc2C)cc1	10	55*	12	-3	16	23	-1	-6
COc1ccc(C(O)(C(=O)NNc2ccc(C)cc2)c2cccs2)cc1 (stereo unspecified)	-3	-3	31	-20	13	x	x	x
CCC(=O)N1CCN(c2ccc(NC(=O)c3cc4ccccc4o3)cc2Cl)CC1	-5	-25	-17	23	-4	x	x	x
COc1ccc(C(=O)N2CCN(S(=O)(=O)c3ccc(Br)cc3)CC2)cc1	-6	52*	-8	-3	9	28	1	9
COc1ccc(OCC(O)CNC(=O)c2ccc(OC)cc2)cc1 (stereo unspecified)	4	21	9	-1	12	x	x	x
SMILES	CXCR6 block	EBI2 block	APJ antagonist	APJ agonist	CCR6 antagonist	EBI2 conf	EBI2 agonist	bGal counter
Cc1ccc(S(=O)(=O)N2CCC(C(=O)OCCOc3ccccc3)CC2)cc1C	-9	45*	10	-4	13	40	-1	-20
O=Cc1c(NCCc2ccc(F)cc2)c2ccccc2[nH]c1=O	4	45*	16	0	11	4	-1	-9
COc1ccc(-c2sc(Nc3ccccc3)n[n+]2-c2ccccc2)cc1Br	6	18	-42	-3	16	x	x	x
COc1ccc(OCC(=O)N2CCN(S(=O)(=O)c3ccc(Cl)cc3)CC2)cc1	1	71*	9	-7	14	58*	0	5
O=C(Cc1ccccc1)Nc1ccccc1N1CCN(c2ccccc2)CC1	24	41*	19	2	30	10	0	7
CC1=C(c2ccc(F)cc2)[N+](=O)C(C)(C)N1[O-]	-8	-10	-111	5	-7	x	x	x
N#Cc1c(N2CCN(C(=O)c3ccccc3Cl)CC2)nc(-c2ccccc2)c2c1CCCC2	16	15	22	1	17	x	x	x
Cn1cc([C@]2(O)C(=O)Nc3ccc(OC(F)(F)F)cc32)c2ccccc21	x	-14	x	x	x	x	x	x
O=C(NCc1ccc(Cl)cc1)C1CCC(CNc2c(N3CCCCC3)c(=O)c2=O)CC1 (stereo unspecified)	-2	50*	-36	-2	-2	26	2	2
COc1cccc2sc(Nc3nc(-c4cc5ccccc5oc4=O)cs3)nc12	15	46*	x	x	24	20	-1	-10
COC(=O)c1ccc2c(=O)n(CCCN3CCOCC3)c(=S)[nH]c2c1	0	3	11	1	3	x	x	x
CN(C)c1ccc(C(=O)C=Cc2ccc([N+](=O)[O-])cc2)cc1	-7	53*	x	x	x	27	0	-8
N#Cc1nc(COc2ccccc2)oc1N1CCC(Cc2ccccc2)CC1	12	70*	-2	-4	13	20	-1	-4
O=C(/C=C/c1ccc(Cl)cc1)N1CCN(c2ccccn2)CC1	4	93*	9	1	20	80*	-2	-8
